# Shown are actives, neighbours in structure and some others; about 1.6% of the full set was active somewhere.
# RAD54 branch = RAD54 (human) branch migration inhibition; RAD54 Holliday junction branch migration, FAM/BHQ fluorescence; inhibition, % at 10.4 µM; hit rate 0.14% among 360,000; Q92698;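 active = mean normalized replicate activity at least 40 and at least half of replicates scoring 40 or more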;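 note: 0% = median of neutral control wells and 100% = median of positive control wells; inhibitors cause a drop in the FAM fluorescence signal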
# dFosB act = activators of mouse delta FosB homodimer | P13346 | activation, % at 25 µM | purified delta FosB, TAMRA-CDK5 oligo fluorescence polarization; percent of positive-control signal above neutral wells | hit rate 0.99% among 340,000;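 active = mean activation above about 17%, with every replicate also reaching it, limit read from the data, passing the limit was not always enough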
# Target sequence (P13346 whole entry, looked up): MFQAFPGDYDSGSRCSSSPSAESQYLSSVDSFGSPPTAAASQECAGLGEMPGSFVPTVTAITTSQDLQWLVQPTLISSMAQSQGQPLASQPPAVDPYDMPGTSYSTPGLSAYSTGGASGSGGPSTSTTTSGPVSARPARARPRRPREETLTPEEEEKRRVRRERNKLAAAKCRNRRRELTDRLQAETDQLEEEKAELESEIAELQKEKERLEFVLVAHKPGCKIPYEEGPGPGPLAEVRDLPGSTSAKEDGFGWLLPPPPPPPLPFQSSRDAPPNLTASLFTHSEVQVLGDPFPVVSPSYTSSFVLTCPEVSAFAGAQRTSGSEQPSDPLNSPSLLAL
# SR-BI DiI inh = inhibitors of mouse SR-BI mediated HDL lipid uptake; inhibition, % at 12.5 µM; hit rate 0.96% among 320,000; ldlA[mSR-BI] CHO cells, DiI-HDL uptake fluorescence, 3 h; AID 488896;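 active = mean replicate inhibition of at least 70% and a set share of replicates each scoring 70 or more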;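 note: 0% = median of neutral control wells and 100% = median of positive control wells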
# S100A4 MyoIIA = S100A4-myosin IIA interaction inhibition. P26447. S100A4/TAMRA-MyoIIA peptide fluorescence polarization. inhibition, % at 10.7 µM. hit rate 0.14% among 360,000;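 active = mean inhibition of at least 70% across replicates, with every replicate also reaching that level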
# Target sequence (P26447 whole entry, looked up): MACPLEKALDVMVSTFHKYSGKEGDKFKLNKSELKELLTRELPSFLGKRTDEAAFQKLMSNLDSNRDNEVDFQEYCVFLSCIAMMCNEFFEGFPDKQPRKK
#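 Test system: S100A4 monomer protein; Medium: HEPES pH 7.2 with CaCl2, KCl, NaCl, DTT, Triton; Probe or stimulus: TAMRA-labelled myosin IIA heavy-chain peptide probe, 5 nM; Doses: one dose per compound; Times: polarization read 5 min after assay mix addition, stable 5–60 min; Benchmarks: neutral control DMSO, positive control TFP.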
# PvdQ acylase = P. aeruginosa PvdQ acylase inhibition; purified PvdQ acylase, fluorescence plate reader; inhibition, % at 10 µM; hit rate 0.063% among 340,000; AID 488965; in the data active = inhibition above about 30%, passing the limit was not always enough;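 note: 0% = vehicle neutral wells and 100% = reference inhibitor wells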
# SR-BI DiI-HDL act = SR-BI HDL lipid transfer activation; CHO ldlA[mSR-BI] cells, DiI-HDL uptake fluorescence, 3 h; 100 = double the neutral-control signal; activation, % at 12.5 µM; hit rate 0.096% among 320,000; AID 504775;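 active = mean replicate activation of at least 60% and every replicate at or above 60%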;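 note: 0% = median plate neutral-control signal and 100% = twice that signal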
#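 Test system: SR-BI-overexpressing, LDLR-lacking CHO cells. Measured by: DiI fluorescence, bottom read. Medium: Ham's F12 with 0.5% BSA, HEPES 25 mM, pH 7.4. Timing: 3 h uptake period with compound, 37 °C.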
# Active calls of the source: *; . = no result given.
SMILES,RAD54 branch,dFosB act,SR-BI DiI inh,S100A4 MyoIIA,PvdQ acylase,SR-BI DiI-HDL act
Cc1cccc(C(=O)NNC(=O)c2ccc(Cl)cc2)c1O,4,6,75*,.,-7,-75
COc1cc(/C=C/C(=O)OCC(=O)N2CCN(S(=O)(=O)c3ccc(C)cc3C)CC2)ccc1OC(F)F,-7,-12,78*,6,6,-78
COc1cccc(NC(=O)NC2CCN(Cc3nnnn3Cc3ccc4c(c3)OCO4)CC2)c1,-1,-8,30,-2,0,-30
COc1ccc(CN(C)C[C@@H]2Oc3ccc(NC(=O)Nc4ccc(F)cc4)cc3C(=O)N([C@H](C)CO)C[C@H]2C)cc1,72*,.,.,-19,.,.
CCN1CCN(CCNC(=O)c2cc(Cl)c(NC(=O)C3=C(C)OCCS3)cc2OC)CC1,-4,0,10,126*,-9,-10
C[C@H]1CN([C@@H](C)CO)S(=O)(=O)c2ccc(C3=CCCC3)cc2O[C@H]1CN(C)Cc1ccncc1,-11,.,.,-7,.,.
COc1ccc(OC)c(Nc2nc(NCc3ccco3)c3ccccc3n2)c1,-6,53*,13,-15,-9,-13
O=c1oc2ccccc2c(NC2CCCCC2)c1NS(=O)(=O)c1ccc(Br)cc1,5,7,38,.,-14,-38
COc1cccc(NC(=O)N(C)C[C@H]2Oc3cc(C#CC4(O)CCCC4)ccc3S(=O)(=O)N([C@@H](C)CO)C[C@H]2C)c1,-2,.,.,-3,.,.
C=COCCNC(=O)Nc1ccc(Cl)cc1Cl,-9,0,72*,1,-4,-72
COc1ccc(S(=O)(=O)N[C@H]2C=C[C@H](CC(=O)NCCc3ccncc3)O[C@H]2CO)cc1,0,.,.,-12,.,.
CC[n+]1c(/C=C(\C)OC)sc2ccccc21,.,-5,-17,-5,-4,17
Cc1nc2ccc3nc(NC(=O)c4ccc5c(c4)OCCO5)sc3c2s1,-1,173*,67,.,-6,-67
O=C(C[C@H]1CC[C@@H](NC(=O)CN2CCOCC2)[C@@H](CO)O1)NC1CCCCC1,-9,.,.,7,.,.
CN1CCN(C(c2ccc(Br)cc2)c2cc(Cl)c3cccnc3c2O)CC1 (centres undefined),3,29*,3,0,-13,-3
CCc1ccc(NC(=O)CCCOc2cc(=O)n(C)c3ccccc23)cc1,-3,.,.,2,.,.
CC1=CC(=C(C#N)C#N)C=C(C)N1CCN1CCN(C(=O)Nc2ccc(Cl)c(Cl)c2)CC1,.,50*,22,.,6,-22
C[C@@H]1CCCCO[C@@H](CN(C)Cc2ccncc2)[C@@H](C)CN([C@H](C)CO)C(=O)c2cc(NS(=O)(=O)c3cn(C)cn3)ccc2O1,-5,.,.,7,.,.
COc1ccc(C(=O)Nc2nnc(SCC(=O)NC3CCCC3)s2)c(OC)c1,-14,-6,-7,2,-23,7
CCN1CCN(c2ccc(S(=O)(=O)N3CCCCC3)cc2NC(=O)/C=C/c2ccc([N+](=O)[O-])cc2)CC1,-4,52*,-20,-14,9,20
CC(C)NC(=O)Nc1ccc2c(c1)C(=O)N([C@@H](C)CO)C[C@H](C)[C@@H](CN(C)CC1CCCCC1)OCCCC[C@@H](C)O2,10,.,.,12,.,.
CN(c1ccc(C(=O)N2CCCCCC2)cc1)S(=O)(=O)c1ccc(Cl)cc1,2,-10,71*,-5,-16,-71
CN(C)CC(=O)Nc1ccc2c(c1)[C@@H]1C[C@@H](CC(=O)NCc3cccc(F)c3)O[C@@H](CO)[C@@H]1O2,-4,.,.,4,.,.
CCOC(=O)c1sc(NCc2ccco2)c(-c2nc3ccccc3s2)c1N,-5,0,88*,.,-7,-88
CN1CCc2c(sc(NC(=O)c3ccc(S(=O)(=O)N4CCCCCC4)cc3)c2C(N)=O)C1,-6,54*,25,.,8,-25
SMILES,RAD54 branch,dFosB act,SR-BI DiI inh,S100A4 MyoIIA,PvdQ acylase,SR-BI DiI-HDL act
O=C(NC1CCN(Cc2ccccc2)CC1)c1ccc(Cn2c(=S)[nH]c3ccc(N4CCOCC4)cc3c2=O)cc1,4,34*,-21,2,-17,21
COC(=O)c1[nH]c2cc(C)ccc2c1NC(=O)CN1CCOCC1,.,-6,-1,2,-15,1
Cc1ccc(C(=O)NNC(=O)c2cc3ccccc3cc2O)cc1,-17,9,123*,-2,-15,-123
Cc1nc(N2CCCCC2)sc1C(=O)c1ccc(SCCO)c([N+](=O)[O-])c1,5,-8,78*,0,8,-78
CCCCCc1cc(=O)oc2c(C(CCN3CCCCC3)c3cc(OC)c(OC)c(OC)c3)c(OC)cc(OC)c12 (centres undefined),17,0,-62,2,-19,62*
Cc1ccc(S(=O)(=O)N(C)C[C@H]2Oc3ccc(NC(=O)Nc4ccccc4)cc3CC(=O)N([C@H](C)CO)C[C@@H]2C)cc1,-7,.,.,-65,.,.
COc1ccc(S(=O)(=O)N[C@@H]2CC[C@H](CC(=O)N3CCC(Cc4ccccc4)CC3)O[C@H]2CO)cc1,-2,.,.,0,.,.
C[C@@H]1CN([C@@H](C)CO)C(=O)c2cc(NS(=O)(=O)c3ccc(F)cc3)ccc2O[C@@H](C)CCCCO[C@@H]1CN(C)C(=O)Cc1ccccc1,-22,.,.,.,.,.
O=C1c2cccc3cccc(c23)C(=O)N1CC1CCN(CC(O)COc2ccc3ccccc3c2)CC1 (centres undefined),30,4,67,3,-12,-67
CC[C@]12c3[nH]c4ccc(Cl)cc4c3CCN1C(=O)[C@@H](CC(=O)NCc1ccc(OC)c(OC)c1)C[C@@H]2C(=O)N1CCN(C(=O)c2ccco2)CC1,-3,-9,78*,-2,-7,-78
CC(C)(C)S(=O)N1Cc2cc(C(=O)NCc3ccc4c(c3)OCO4)nc(-c3cccc(C#CCC4CCCC4)c3)c2[C@@H]1CCO (some centres undefined),.,.,.,-28,.,.
COc1ccc(CCn2c(C)cc3c(c2=O)C(c2ccc4c(c2)OCO4)C(C#N)=C(N)O3)cc1OC (centres undefined),-4,51*,9,.,-5,-9
N#Cc1cc(C(=O)c2cc(Cl)ccc2O)cn(-c2ccccc2)c1=O,.,-9,-76,.,5,76*
C[C@@H]1CN([C@H](C)CO)C(=O)c2cc(NC(=O)CCC(F)(F)F)ccc2O[C@@H](C)CCCCO[C@@H]1CN(C)CC1CCCCC1,4,.,.,.,.,.
C[C@H]1CN([C@@H](C)CO)C(=O)c2c(c3ccccc3n2C)-c2ccccc2CO[C@@H]1CN(C)S(C)(=O)=O,-9,.,.,6,.,.
O=C(Nc1cc2c3c(c1)C1CCCC1CN3CC1CCCC21)c1ccccc1 (centres undefined),50*,-19,80*,.,-9,-80
CO[C@@H]1CN(C)C(=O)c2ccc(NS(C)(=O)=O)cc2OC[C@H](C)N(Cc2cccnc2)C[C@@H]1C,-1,.,.,2,.,.
Clc1nc2ccccc2cc1/C=N/Nc1nc2ccccc2[nH]1,.,18*,10,2,-14,-10
COc1ccc(/C=N/NC(=O)c2cc3c(OC)ccc(OC)c3[nH]2)cc1O,.,-15,38,-4,-10,-38
